Source: ChEMBL document CHEMBL4513216, “Probing the Open Global Health Chemical Diversity Library for Multistage-Active Starting Points for Next-Generation Antimalarials” (ACS Infect Dis, 2020)

Experiment: Toxicity liver stage against HepG2, at 10uM
Type: cell-based
Set-up: test concentration 10 uM, cell line HepG2-A16-CD81EGFP
Conditions: human, HepG2-A16-CD81EGFP cells; read-out: INHIBITION
Method in brief: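 Uninfected HepG2-A16-CD81EGFP cells, 3 × 10^3 per well, 1536-well, plated on prespotted compound at 10 μM final, parasite-free screening media added to match infected plates; puromycin 10 μM positive, DMSO 0.5% negative; run in parallel with 48 h PbLuc assay at 37 °C, 5% CO2; viability by CellTiter-Glo luminescence, normalized to controls.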

Structure (SMILES) | cytotoxicity at 10 µM
COc1ccc(O[C@H]2COCCN(Cc3c[nH]c4ccccc34)C2)cc1 | 1.82%
C[C@@H](NC(=O)c1cnccn1)c1c(-c2ccc(F)cc2)noc1C(=O)O | 1.02%
Cc1ccn(CCC(=O)NCc2ccco2)n1 | 5.94%
CN1C[C@H](O)[C@]2(CCN(Cc3ccc(OC(F)(F)F)cc3)C2)S1(=O)=O | -5.57%
COc1ccccc1C(=O)N1CC(=O)N(CC(C)C)CC(O)C1 (stereo unspecified) | 4.37%
O=C(Nc1nc2c(s1)CN(S(=O)(=O)C1CC1)CC2)c1cccc(Cl)c1 | 1.55%
O=c1ccc2c([nH]1)CCN(S(=O)(=O)c1ccc3c(c1)OCCO3)C2 | -3.06%
CCOCC(=O)NCc1cc(C2CC2)n(C2CCCC2)n1 | -0.165%
C[C@@H]1CN(C(=O)Cc2ccsc2)C[C@]12CCN(CCN(C)C)C2=O | -1.1%
CCN1CCOCC2(CCCN(C(=O)c3cccc(O)c3)C2)C1 (stereo unspecified) | 0.14%
Cc1nnc([C@@H]2C[C@H]3CN(C(=O)C4CC4)C[C@H]3O2)[nH]1 | 19.8%
Cc1cnc(C(=O)N2C[C@H]3CCCC(OCc4cccnc4)[C@H]3C2)cn1 (stereo partly specified) | 3.51%
Cc1csc(CN2CC[C@H]3C[C@H](c4ccncn4)O[C@@H]3C2)n1 | -148%
COc1cccc(NC(=O)CC2Cn3ncnc3NC2=O)c1 (stereo unspecified) | 4.4%
Cn1cc(C(=O)Nc2ccc3c(c2)CN(C(=O)c2ccco2)CC3)nn1 | 0.0452%
O=C(NCCn1ccc(-c2ccncc2)n1)c1ccncc1 | -19.1%
CCCNC(=O)c1c(-n2cnnn2)sc2c1CCC2 | 4.05%
Cc1occc1C(=O)N1CCc2ncnc(-c3cnn(C)c3)c2CC1 | -4.77%
O=C(C1CCOCC1)N1CCc2ncnc(-c3ccc(F)cc3)c2CC1 | -6.28%
CCOc1ccc2oc(-c3cn(C)nc3C)c(O)c(=O)c2c1 | 7.72%
c1ccc2c3c([nH]c2c1)C(c1nn[nH]n1)CCC3 (stereo unspecified) | -7.23%
COc1nsc2nc(C3CCCN3C(C)=O)ccc12 (stereo unspecified) | 6.78%
Cc1cc(C)nc(N2CCC(Cn3cc(C(=O)N(C)C)cn3)CC2)n1 | 6.28%

Structure (SMILES) | cytotoxicity at 10 µM
CNC(=O)CCc1cc(C)nc(C2CCCCN2)n1 (stereo unspecified) | -9.83%
C[C@]1(O)CCN(Cc2nccs2)C[C@@H]1Oc1cccc(F)c1 | -0.779%
Cc1cc2cc(C(=O)N[C@@H]3CC[C@@H](N4CCCC4)[C@@H]3O)ccc2o1 | -4.72%
CN(C)C(=O)C1(CCCc2ccncc2)CCCN1 (stereo unspecified) | 0.59%
O=C(c1cccc(O)c1)N1CCN(Cc2nnc(C3CCC3)o2)CC1 | -8.52%
Cc1cc(CC(=O)N(C)Cc2cccc(OC(C)C)c2)n[nH]1 | 1.1%
NS(=O)(=O)c1ccc(N2CCN(CCCc3cn[nH]c3)CC2)cc1 | -145%
CSc1ccc(NCC(=O)NCC(=O)N2CCCC2)cc1F | 2.63%
O=C1NCCCN1Cc1nc(-c2ccc(N3CCCCC3)cc2)no1 | 3.24%
CNC(=O)c1cccc(NCCOc2ccc(CC#N)cc2)c1C | -0.662%
CNC(=O)c1cccnc1NCc1ccc(-n2cccn2)cc1 | 14.1%
COCCOCC(=O)NCc1ccc(N(C)C)nc1 | 8.87%
CSCC(=O)N(Cc1ccccn1)Cc1ccccc1C | 7.79%
Cc1c(C(=O)N2CCCSCC2)nnn1-c1ccccc1Cl | 8.31%
c1cc(CNCc2ccnc(N3CCOCC3)c2)c2c(c1)OCCCO2 | 7.82%
CC(=O)N1CCN(CCNS(=O)(=O)c2cc(F)cc(F)c2)CC1 | 7.24%
CCn1cnnc1CNC(=O)C1COc2ccc(Cl)cc2C1 (stereo unspecified) | -0.845%
Cc1cc(-c2nc(-c3cccc(CN4CCOCC4)c3)no2)no1 | -7.33%
O=C(NCCC1CCN(CC(F)(F)F)CC1)C1CCOC1 (stereo unspecified) | 5.69%
NC(=O)c1cccc(CCNC(=O)N2Cc3ccccc3C2)c1 | -9.86%
COCC(O)CN(C)c1ccnc2ccc(Cl)cc12 (stereo unspecified) | -5.93%
NC(=O)N1CCC(C(=O)NC2CCc3nccn3C2)CC1 (stereo unspecified) | -2.09%
CC(NCc1cnc(N2CCN(C)CC2)nc1)c1ccc(F)cc1 (stereo unspecified) | -5.26%

Structure (SMILES) | cytotoxicity at 10 µM
Cc1cnn(CCNCc2csc(COc3ccccc3)n2)c1 | 1.77%
COc1cc(I)c(Cl)cc1C(=O)N(C)C | 11%
CC(=O)c1c(F)cccc1NCC(O)C1CC1 (stereo unspecified) | 13.4%
N#Cc1ccc(N2CCCN(CC(=O)N3CCC3)CC2)cc1 | -8.38%
CCn1c(CN(C)C(C)CSC)nc2c(F)cccc21 (stereo unspecified) | 5.73%
Cc1nn(C)c(C)c1NC(=O)CN1CCCC1c1noc(C2CC2)n1 (stereo unspecified) | -12.1%
CC(C)N(C)[C@@H]1CCN(S(C)(=O)=O)[C@H]1Cc1ccccc1 | 5.7%
O=C(O)c1c(-c2ccncc2)ncc2c1CCN(Cc1ccco1)C2 | -3.6%
Cn1cc(CN2CC[C@@H](O)[C@@H]2Cc2ccccc2)cn1 | -71.2%
Cc1nnn2c1COCC(CNC(=O)c1ccc[nH]1)C2 (stereo unspecified) | 2.7%
CNc1nc(C(=O)N2CCCn3nc(C(=O)N4CCCC4)cc3C2)cs1 | 4.57%
COc1cc2c(cc1CNC(=O)C(C)n1ccnc1C(C)C)CCC2 (stereo unspecified) | 0.719%
CC(C)c1noc(CN(C)C(=O)c2ncn[nH]2)n1 | 6.2%
COCC(Nc1ncnc2sc(C(=O)O)c(C)c12)c1ccnn1C (stereo unspecified) | -18.7%
CCN1CCc2[nH]cnc2C12CCN(C(=O)CCc1cccs1)CC2 | 0.688%
CN(CC(O)CO)c1nc(-c2cccnc2)nc2c1CCNC2 (stereo unspecified) | -0.0186%
CNC(=O)C1CCN(c2cc(C3CCNCC3)nc(C)n2)C1 (stereo unspecified) | -6.43%
Cc1nc(NC(=O)N(C)Cc2ccsc2)nn1C | 1.81%
CN(C)S(=O)(=O)NCc1cccnc1Oc1ccccc1 | 1.6%
CCn1c(C)nnc1SCCNc1nc(C)nc2ncccc12 | 0.194%
CCc1nc(C)c(C2CC(=O)Nc3c2c(-c2cccnc2)nn3C)[nH]1 (stereo unspecified) | -8.13%
Cc1ccc(OC2(C(=O)O)CCN(C/C=C/c3ccco3)CC2)c(C)n1 | 0.449%
N#Cc1cc2c(=O)n(CC(O)Cc3ccccc3)ccc2[nH]c1=O (stereo unspecified) | 2.86%

Structure (SMILES) | cytotoxicity at 10 µM
COc1ccc(NC(=O)Cn2nc(C)c(C)cc2=O)c(OC)c1 | -3.62%
Cc1cccc(CN2CCCC(O)(CNCCN3CCCCC3)C2=O)c1 (stereo unspecified) | 1.02%
Cc1ccccc1S(=O)(=O)N1CCCCC1c1ccn[nH]1 (stereo unspecified) | 12.1%
Cc1noc(Cl)c1CCC(=O)N1CCN(c2ccccc2)CC1 | -1.37%
Cc1ccccc1C(C)N(C)Cc1nc2c(cnn2C)c(=O)[nH]1 (stereo unspecified) | -6.69%
O=C1CCCc2[nH]c(=O)c(C(=O)N(Cc3ccsc3)C3CC3)cc21 | -10.8%
CC(C)C(C(=O)N1CCCN(c2cccnn2)CC1)n1cncn1 (stereo unspecified) | -20.7%
Cc1cnn(CC2CCCCN2Cc2c(C)noc2C)c1 (stereo unspecified) | -11.2%
COc1cc(C)nc(N2CCN(C(=O)COC3CCCC3)CC2)n1 | -3.78%
Cc1cc(C(=O)NCc2cccnc2N(C)C)c(C)o1 | -9.51%
O=C(c1ccc(-n2cccn2)nc1)N1CCCC(n2cccn2)C1 (stereo unspecified) | -4.75%
Cc1cnn(CC2CCCN2Cc2nc3ccccc3c(=O)[nH]2)c1 (stereo unspecified) | -4.82%
Cc1nc(C)n(C2CCCN(C(=O)c3c(C)nn4cccnc34)C2)n1 (stereo unspecified) | -29.2%
Cc1nc2ccccc2nc1CN1CCOC(Cn2cccn2)C1 (stereo unspecified) | 1.1%
Cc1ccc(C(=O)N2CCCC(CNS(C)(=O)=O)C2)o1 (stereo unspecified) | -16%
COc1c(C)cnc(CN(C)C(=O)c2ccccc2O)c1C | -14.3%
CCN1CCN(C2CCN(Cc3nc(-c4ccoc4)no3)CC2)C1=O | -7.39%
CC(Cn1cccn1)NCc1nc(-c2cccc(Cl)c2)no1 (stereo unspecified) | -9.21%
O=C(CN1CCOC(Cn2cccn2)C1)NCc1cccs1 (stereo unspecified) | -6.88%
Cc1nnc2n1CCN(Cc1csc(Cc3ccccc3)n1)C2 | -9.41%
O=C(c1ccc(C(F)(F)F)nc1)N1CCCC(n2cncn2)C1 (stereo unspecified) | -10.6%
COc1ccc(OC)c(CCNC(=O)NC(C)Cn2ccnc2)c1 (stereo unspecified) | -1.06%
Cc1cnn(CCNCC(O)COc2ccc(C#N)cc2)c1 (stereo unspecified) | -11.9%

Structure (SMILES) | cytotoxicity at 10 µM
CCCc1nc(CN2CCCC2Cn2cncn2)cs1 (stereo unspecified) | -9.39%
CC(C)C(=O)N1CCN(C(=O)CCc2nnc(-c3ccccc3)o2)CC1 | -4.66%
CCc1nnc(CNCC2CCN(CC(O)c3ccccc3)CC2)o1 (stereo unspecified) | -1.49%
O=C(CCc1ccc(Br)cc1F)NS(=O)(=O)c1ccc2c(c1)OCCO2 | 2.48%
CCc1nccn1C1CCCN(C(=O)c2cn3cccnc3n2)C1 (stereo unspecified) | 92.6%
CC(C)OCCN(C)C(C)c1cccc(S(N)(=O)=O)c1 (stereo unspecified) | -8.6%
Cc1ccsc1CN(C)Cc1nc2c(cnn2C)c(=O)[nH]1 | -0.575%
CN(CC(=O)NC(Cc1ccsc1)c1cccnc1)Cc1ccccn1 (stereo unspecified) | 3.9%
CC(C)[C@H](N)C(=O)N1CCCC(C2=Nc3ccccc3S(=O)(=O)N2)C1 (stereo partly specified) | 7.96%
CCn1ncc2c1C(COCC1CC1)CN(C(=O)c1ccncn1)C2 (stereo unspecified) | -74.8%
COCC(=O)N1CCC2(CC1)COCCN2Cc1ccc(F)cc1 | -73.4%
O=C(Cc1cccc(F)c1)N1CCn2cc(Cn3cccn3)nc2C1 | -84.3%
O=C(NCc1cn2c(n1)CN(Cc1cccnc1)CC2)C1CCC1 | 6.76%
COc1ccccc1C(=O)N1CCCC1c1ncc2c(n1)CCNC2 (stereo unspecified) | -12.3%
CN(C)c1ncc(-c2cc(C(=O)NCCO)n(CC3CC3)c2)cn1 | -3.53%
CS(=O)(=O)N1CCC[C@]2(C[C@@H](Oc3ncccc3F)CO2)C1 | 4.09%
NCc1ccc(Oc2ccc(F)c(F)c2)cc1C(F)(F)F | -0.587%
CN1C(=O)[C@@H]2CC[C@H]1CN(C(=O)c1sccc1S(N)(=O)=O)C2 | 5.6%
O=C(N1CCCC1)N1C[C@@H]2CC[C@H]1CN(Cc1ccncc1)C2 | 4.63%
